# Activity calls are given as the source filed them.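 Rule for the calls: active = half-maximal effective dose for blocking growth of human endothelial cells at most 100 µM; inactive = the rest.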
# Tested on: not listed separately
# Assay: HUVEC proliferation inhibition, dose response, cell-based, ATP luminescence (AID 822);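 note: cells exposed to compound for 72 h before the ATP read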;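 for viability: 100% = median luminescence of untreated cell-only control wells on each plate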
# Settings: HUVEC proliferation, viability ATP luminescence; at 10 µM (top of the series)
# Method in brief: (§1)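 Test system: HUVEC; Input: 1250 HUVEC cells seeded per well; Doses: 0.039–20 µM, 0.2% DMSO; Evaluation: % viability versus median cell-only wells, EC50 from 4-parameter fit; Medium: EBM plus 2% FBS; Incubation: compound treatment 72 h, 37 °C; Signal: luminescent ATP measurement with CellTiter-Glo reagent; Plate: collagen-coated multiwell plates.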
row,SMILES,viability
1,COc1cccc(C(=O)Oc2c(CN3CCOCC3)cc(Cl)c3cccnc23)c1,84% (inactive)

# Same assay, conditions: HUVEC proliferation, viability ATP luminescence; at 20 µM (top of the series)
row,SMILES,viability
1,COc1ccccc1N1CCN(C(=O)c2ccc(Br)s2)CC1,97.5% (inactive)
2,c1ccc2c(c1)oc1c(NCCCN3CCOCC3)ncnc12,96.1% (inactive)
3,Cc1nn(C)c(C)c1NC(=O)CSc1nc(C2CC2)nc2c1cnn2-c1ccccc1,101% (inactive)
4,CCCN(CCO)Cc1cccc(Br)c1,92.7% (inactive)
5,O=C(CC1SCCNC1=O)Nc1cc(Cl)cc(Cl)c1 (stereo not drawn),96.6% (inactive)
6,CC1(C)CSC(=S)N1S(=O)(=O)c1ccccc1,99.8% (inactive)
7,NC(=O)Cc1c[nH]c2cccc(O)c12,103% (inactive)
8,Cc1cc(Cl)ccc1OCCCC(N)=O,94% (inactive)
9,Cc1cc(C)n(-c2nc(Nc3ccccc3C)nc(-n3nc(C)cc3C)n2)n1,118% (inactive)
10,O=C(Nc1cccnc1)c1ccc(Br)s1,90% (inactive)
11,C=CCn1c(SCC(=O)NC(=O)NCc2ccco2)nc2sc(CC)cc2c1=O,86.9% (inactive)
12,CN(CCO)c1cc(Sc2nc3ccccc3s2)c2nonc2c1[N+](=O)[O-],85.4% (inactive)
13,CCn1c(SCC(=O)Nc2cc(C)on2)nc2sc3c(c2c1=O)CCCC3,86.3% (inactive)
14,Cc1ccc(-n2nnnc2SCC(=O)Nc2ccc3c(c2)COC3=O)cc1C,91.3% (inactive)
15,COc1ccc(OC)c(C(=O)CSc2nnc(-c3ccc(OC)c(OC)c3)o2)c1,86.2% (inactive)
16,COc1ccccc1NC(=O)C1C2C=CC(O2)C1C(=O)O (stereo not drawn),94.6% (inactive)
17,CC(C)OC(=O)NCCOC(=O)Nc1cccc(Cl)c1,89.1% (inactive)
18,Cn1c(=O)c2c(ncn2CC(=O)Nc2nc(-c3ccccc3Cl)cs2)n(C)c1=O,89.5% (inactive)
19,CC1(C)CC(NC(=O)c2coc(=O)c(Br)c2)CC(C)(C)N1,81% (inactive)
20,Cc1cc(NC(=O)c2cccc(S(=O)(=O)N3CC(c4ccccc4)CC3=O)c2)no1 (stereo not drawn),91.3% (inactive)
21,Cc1cc(C(=O)OC(C)C(=O)Nc2cccc(S(=O)(=O)N3CCOCC3)c2)c(C)o1 (stereo not drawn),101% (inactive)

row,SMILES,viability
1,Cc1ccc(NC(=O)c2c(O)c3ccccc3n(C)c2=O)nc1,101% (inactive)
2,CCOC(=O)CNC(=O)C(=O)c1c(O)[nH]c2ccccc12,96.7% (inactive)
3,CC1=C(C)CS(=O)N(S(=O)(=O)c2ccccc2)C1 (stereo not drawn),80.3% (inactive)
4,Oc1ccc2oc3c(c2c1/C=N/n1cnnc1)CCCC3,88.2% (inactive)
5,CCC(C)(C)n1nnnc1C(c1cc2cc(C)cc(C)c2[nH]c1=O)N1CCN(Cc2ccc3c(c2)OCO3)CC1 (stereo not drawn),80.5% (inactive)
6,COc1ccc(NC(=O)CSc2nnc(CNC(=O)COc3ccc(Cl)cc3)o2)c(OC)c1,95.2% (inactive)
7,Cc1ccc(-c2nnc(N3CCN(C(=O)CSc4ncn[nH]4)CC3)c3ccccc23)cc1,85.9% (inactive)
8,CCOC(=O)N1CCN(C(=O)c2nn(-c3ccc(C)cc3)c(=O)c3c2c2ccccc2n3C)CC1,89.2% (inactive)
9,CN(C)C(=O)CSc1cccc2cccnc12,84.4% (inactive)
10,Brc1cccc(-c2nnc3sc(CNC4CCCC4)cn23)c1,84% (inactive)
11,CC1CC(C)CN(S(=O)(=O)c2ccc(C(=O)NCCCn3ccnc3)cc2)C1 (stereo not drawn),88.4% (inactive)
12,CC1=C(C)CS(=O)N(S(=O)(=O)c2ccc(Cl)cc2)C1 (stereo not drawn),101% (inactive)
13,Cc1ccc(C(C#N)c2ccc(C(=O)c3ccc(F)cc3)cc2)cc1 (stereo not drawn),84% (inactive)
14,Cc1ccc(-n2c(SCC(=O)Nc3nccs3)nc3c(c2=O)SCC3)cc1,100% (inactive)
15,COc1ccc2[nH]cc(C(=O)CN3CCN(C(=O)c4ccco4)CC3)c2c1,101% (inactive)
16,COc1ccc(CCn2c(=S)[nH]c3cc(C(=O)NCc4ccco4)ccc3c2=O)cc1OC,102% (inactive)
17,Cc1nc2ccccc2n1CCc1nc2c3ccccc3nc(SCC(=O)NCc3ccco3)n2n1,86.4% (inactive)
18,COc1ccc2[nH]cc(C(=O)CN3CCN(C4CCCCC4)CC3)c2c1,85.4% (inactive)
19,O=C(Nc1ccc(-c2nc3c(ccc4ccccc43)o2)cc1)c1ccco1,90% (inactive)
20,CC1(C)Cc2ccccc2C(NNC(=O)c2ccccn2)=N1,93.7% (inactive)
21,CCn1nc(C(=O)NC2=NCCS2)c2ccccc2c1=O,101% (inactive)

row,SMILES,viability
1,OC1(Cc2ccn[nH]2)CCCCC1,93.6% (inactive)
2,Cc1ccc(Cn2c(=S)[nH]c3ccc(N4CCOCC4)cc3c2=O)o1,90.9% (inactive)
3,Cc1ccc(Cn2c(SCC(=O)Nc3cc(C)on3)nc3ccccc3c2=O)cc1,81.2% (inactive)
4,COCCn1c(C)cc(C(=O)CSc2nc3ccccc3o2)c1C,96.1% (inactive)
5,Cc1ccc(-n2c(Cc3cccs3)nnc2SCC(=O)Nc2ccc(F)c(F)c2)cc1,82.4% (inactive)
6,Clc1ccc(-c2nc(NCCN3CCOCC3)c3ccccc3n2)cc1,86% (inactive)
7,CC1CCCN(c2oc(-c3cccc4ccccc34)nc2C#N)C1 (stereo not drawn),92.1% (inactive)
8,CC1CCCC(NC(=O)C2CCN(S(=O)(=O)N3CCC4(CC3)OCCO4)CC2)C1C (stereo not drawn),93.2% (inactive)
9,CCCC1(CCC)NC(=O)N(CC(=O)Nc2ccccc2OC)C1=O,113% (inactive)
10,COc1ccc2cc3cc(C(=O)NCCc4ccc(OC)c(OC)c4)oc3nc2c1,93.3% (inactive)
11,CCOC(=O)c1ccc(NC(=O)c2c(C)[nH]c(C(=O)OCC)c2C)cc1,96.7% (inactive)
12,Cn1c(=O)c2cc(NCc3ccccc3)nnc2n(C)c1=O,92.6% (inactive)
13,CC(C(=O)N1CCOCC1)N1C(=O)c2ccccc2C1=O (stereo not drawn),105% (inactive)
14,Cn1c(=O)cc(SCC(=O)NCC2COc3ccccc3O2)c2ccccc21 (stereo not drawn),98.4% (inactive)
15,O=C(COc1nc2ccccc2nc1N1CCOCC1)N1CCc2ccccc21,86.1% (inactive)
16,CCOC(=O)c1ccc2c(c1)NC(=O)C(N1CCN(c3ccc(OC)cc3)CC1)S2 (stereo not drawn),98% (inactive)
17,CCOc1ccc(OCc2ccc(C(=O)NCC3CCCO3)o2)cc1 (stereo not drawn),116% (inactive)
18,CCOC(=O)c1c(NC(=O)C2COc3ccccc3O2)sc(C(C)=O)c1C (stereo not drawn),112% (inactive)
19,Cn1c(NC(=O)c2cccc(Cn3cc(Cl)cn3)c2)nc2ccccc21,83.1% (inactive)
20,O=C(Cc1sc(-c2ccccc2Cl)nc1-c1ccccc1)Nc1ccc(F)cc1,83.5% (inactive)
21,CCCS(=O)(=O)N1CCC(C(=O)N2CCC3(CC2)OCCO3)CC1,99.1% (inactive)

row,SMILES,viability
1,Cc1cc(C(=O)Nc2nc3ccc(S(C)(=O)=O)cc3s2)c(C)o1,82.9% (inactive)
2,O=C1CSC(c2ccccn2)N1Cc1cn2ccccc2n1 (stereo not drawn),120% (inactive)
3,N#CCC(=O)Nc1ncn(Cc2ccccc2Cl)n1,95.8% (inactive)
4,O=C(CCSc1ccc(Cl)cc1)N1CCN(c2ncccn2)CC1,94.5% (inactive)
5,O=C(Oc1ccccc1-c1nnco1)c1ccc(Cl)cc1,105% (inactive)
6,COc1ccc(N2C(=O)CC(Sc3nnc(-c4ccccc4)o3)C2=O)cc1 (stereo not drawn),95% (inactive)
7,O=C(/C=C/NNC(=O)c1ccccc1)c1ccccc1,109% (inactive)
8,CCOc1ccc(NS(=O)(=O)c2ccc(OCC(=O)NCCCOC)cc2)cc1,94.4% (inactive)
9,Nc1nc2ccccc2n1/N=C/c1ccc(-c2ccccc2)o1,90.9% (inactive)
10,COc1ccc(-c2nnc(SCCc3ccccc3)n2N)cc1,108% (inactive)
11,COc1ccc(OC)c2sc(N3CCCCC3)nc12,88.4% (inactive)
12,C=CCn1c(O)c(C2=c3ccccc3=NC2=O)s/c1=N/c1nccs1,85.2% (inactive)
13,Cc1ccc(NC(=O)C(C)N2C(=O)c3ccccc3C2=O)cc1 (stereo not drawn),90.9% (inactive)
14,CCC(=O)N1c2ccc(S(=O)(=O)CCC(=O)N3CCn4c3nc3ccccc34)cc2CC1C (stereo not drawn),84.1% (inactive)
15,CCOc1ccc(-c2nn3c(-c4ccccc4)nnc3s2)cc1,83.3% (inactive)
16,COc1cccc2c(C)nc(Nc3nc(CSc4nnc(C)s4)cc(=O)[nH]3)nc12,101% (inactive)
17,O=C(Nc1nc(NC(=O)c2ccco2)n(-c2ccccc2)n1)c1ccccc1,84.5% (inactive)
18,c1ccc(CSc2nnc(-c3c[nH]c4ccccc34)o2)cc1,85.9% (inactive)
19,COc1ccc(Cl)cc1C(=O)n1nc(C)cc1C,96.7% (inactive)
20,Cc1nc2cc(N3CCCCC3)c(NC(=O)c3cccnc3)cc2c(=O)n1Cc1ccccc1,89.3% (inactive)

# Tested on: HUVEC proliferation, viability ATP luminescence
# Assay: as above
# Settings: not given
# Method in brief: as §1
row,SMILES,EC50 [µM]
1,COC(=O)c1ccc2c(=O)n(Cc3ccco3)c(SCC(=O)Nc3ccc(C)c(Cl)c3)nc2c1,9.21
2,Cc1cccc(-c2nc(CN3CCCC(C(=O)NC4CCC(C)CC4)C3)c(C)o2)c1 (stereo not drawn),11.6
3,CN1CCN(c2nc3ccccc3nc2C(C#N)C(=O)OC2CCCCC2)CC1 (stereo not drawn),3.87
4,CC1CCC(C(=O)c2c(O)c3ccccc3oc2=O)CC1 (stereo not drawn),7.71
5,CCCn1c(Nc2nc3ccccc3n2C)nc2ccccc21,3.01
6,Cc1ccc(C(=O)Nc2ncc(Cc3ccccc3)s2)o1,0.711
7,N/C(Cc1ccc(Cl)cc1)=N\OC(=O)c1ccc2ccccc2c1,9.87
8,COC(=O)/C(=C\Nc1ccc(Cl)cc1Cl)NC(=O)c1ccc(Cl)cc1Cl,7.64
9,CC(=O)Nc1ccc(S(=O)(=O)NC2=C(N3CCN(c4ccc(F)cc4)CC3)C(=O)c3ccccc3C2=O)cc1,2.38
10,Cc1ccc2[nH]c3c(c2c1)CCC3=O,14.7
11,c1ccc(-c2nc3nonc3nc2-c2ccccc2)cc1,3.46
12,CCc1ccc(-c2nc(CN3CCC(C(=O)NCc4ccc(F)cc4)CC3)c(C)o2)cc1,5.89
13,O=C1CC(c2ccco2)Cc2nc(Nc3nc(-c4ccccc4)c4ccccc4n3)ncc21 (stereo not drawn),7.44
14,Cn1c(=O)c2c(nc(Oc3ccc4c(c3)OCO4)n2Cc2ccc(Cl)cc2)n(C)c1=O,5.33

# Source: PubChem BioAssay AID822 (SRMLSC, 2007)
